Experimental data reported in ChEMBL document CHEMBL3751671, “Synthesis and biological activity of diisothiocyanate-derived mercapturic acids” (Bioorg Med Chem Lett, 2016).

How the values were obtained:
[1] = Potency index, ratio of IC50 for doxorubicin to IC50 for test compound against human LoVo/DX cells assessed as reduction in cell viability after 72 hrs by SRB assay; format: functional
[2] = Antiproliferative activity against human LoVo/DX cells assessed as reduction in cell viability after 72 hrs by SRB assay; format: functional, cell-based
How it was run: (§1)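 Human colon adenocarcinoma LoVo cells and their doxorubicin-resistant subline LoVo/DX. Growth was read by sulforhodamine B (SRB) staining. IC50 values are means ± SD from at least three experiments, each in triplicate.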

[3] = test system: LoVo; assay: Antiproliferative activity against human LoVo cells assessed as reduction in cell viability after 72 hrs by SRB assay; format: functional, cell-based; how it was run: as §1
[4] = target: Histone deacetylase; assay: Inhibition of HDAC in human LoVo/DX cells using Boc-Lys(Ac)-AMC as substrate assessed as release of AMC pre-incubated for 15 mins followed by substrate addition measured after 3 hrs by indirect spectrofluorometric assay; format: cell-based
How it was run: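 Crude enzyme was LoVo/DX cell lysate. HDAC activity was read by an indirect spectrofluorometric assay, and IC50 was determined on the lysate.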

[5] = test system: BALB/3T3; assay: Cytotoxicity against mouse BALB/3T3 cells after 72 hrs by SRB assay; format: cell-based; conditions: BALB/3T3, 72 h
[6] = test system: Mus musculus; assay: Toxicity in Balb/c mouse assessed as changes in blood biochemical parameters at 900 umol/kg; format: organism-based; conditions: in vivo
How it was run: (§2)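 Preliminary in vivo toxicity study in Balb/c mice given high doses (900 µmol/kg b.w.). Toxicity was judged from body weight changes, blood morphology and blood biochemical analysis.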

[7] = test system: Mus musculus; assay: Toxicity in Balb/c mouse assessed as changes in body weight at 900 umol/kg; format: organism-based; conditions: in vivo; how it was run: as §2
[8] = test system: Mus musculus; assay: Toxicity in Balb/c mouse assessed as changes in blood morphology at 900 umol/kg; format: organism-based; conditions: in vivo; how it was run: as §2
[9] = Selectivity index, ratio of IC50 for mouse BALB/3T3 cells to IC50 for human LoVo/DX cells; format: functional
[10] = test system: LoVo; assay: Selectivity index, ratio of IC50 for mouse BALB/3T3 cells to IC50 for human LoVo cells; format: functional
[11] = test system: LoVo; assay: Selectivity index, ratio of IC50 for human LoVo/DX cells to IC50 for human LoVo cells; format: functional
[12] = Homo sapiens, LoVo, 72 h, read-out: IC50

IC50 [3, 12] | IC50 [4] | SMILES | IC50 [2] | IC50 [5] | other results
36.6 µM | 3200 µM | CCCCCNC(=S)SC[C@H](NC(C)=O)C(=O)O | 42.8 µM | 48.5 µM | 
2.02 µM | 2330 µM | CC(=O)N[C@@H](CSC(=S)NCCCCNC(=S)SC[C@H](NC(C)=O)C(=O)O)C(=O)O | 4.84 µM | 5.54 µM | Activity [6]: Non-toxic; Activity [7]: Non-toxic; Activity [8]: Non-toxic
3.7 µM | 2940 µM | COc1ccc(CNC(=S)SC[C@H](NC(C)=O)C(=O)O)cc1 | 4.2 µM | 6.9 µM | 
7.15 µM | 2190 µM | CC(=O)N[C@@H](CSC(=S)NCCCC(C)CNC(=S)SC[C@H](NC(C)=O)C(=O)O)C(=O)O (some centres not stated) | 6.6 µM | 7.99 µM | 
23.5 µM | 290 µM | CC(=O)N[C@@H](CSC(=S)Nc1ccc(NC(=S)SC[C@H](NC(C)=O)C(=O)O)cc1)C(=O)O | 19.4 µM | 79.5 µM | Ratio IC50 [9]: 3; Ratio IC50 [10]: 3
4.22 µM | 5960 µM | CC(=O)N[C@@H](CSC(=S)NCCCNC(=S)SC[C@H](NC(C)=O)C(=O)O)C(=O)O | 9.55 µM | 8.65 µM | 
12.7 µM | 3450 µM | CC(=O)N[C@@H](CSC(=S)NCCc1ccccc1)C(=O)O | 7.7 µM | 25.3 µM | 
2.59 µM | 4260 µM | CC(=O)N[C@@H](CSC(=S)NCCCOCCOCCOCCCNC(=S)SC[C@H](NC(C)=O)C(=O)O)C(=O)O | 7.93 µM | 7.15 µM | 
 | 1660 µM | CC(=O)N[C@@H](CSC(=S)NC1CCCCC1NC(=S)SC[C@H](NC(C)=O)C(=O)O)C(=O)O (some centres not stated) | 473 µM | 75.2 µM | IC50 ([3]; lovo): Not Active
35.2 µM |  | Cc1ccc(N=C=S)cc1N=C=S | 47.3 µM |  | 
> 25 µM | 970 µM | CC(=O)N[C@@H](CSC(=S)Nc1cccc(NC(=S)SC[C@H](NC(C)=O)C(=O)O)c1)C(=O)O | > 25 µM | > 100 µM | 
11.7 µM | 3440 µM | CC(=O)N[C@@H](CSC(=S)NCc1ccccc1)C(=O)O | 16.8 µM | 23.4 µM | 
151 µM |  | CCCNC(=S)SC[C@H](NC(C)=O)C(=O)O | 112 µM | 224 µM | 
11.7 µM | 2680 µM | CC(=O)N[C@@H](CSC(=S)NCC1CCCC(CNC(=S)SC[C@H](NC(C)=O)C(=O)O)C1)C(=O)O (some centres not stated) | 12.8 µM | 5.88 µM | Ratio IC50 [9]: 0.5
20.5 µM | 450 µM | CC(=O)N[C@@H](CSC(=S)Nc1ccc(C)c(NC(=S)SC[C@H](NC(C)=O)C(=O)O)c1)C(=O)O | 22.4 µM | 54.7 µM | Ratio IC50 [9]: 3; Ratio IC50 [10]: 3
4.62 µM | 4370 µM | CC(=O)N[C@@H](CSC(=S)NCCOCCOCCNC(=S)SC[C@H](NC(C)=O)C(=O)O)C(=O)O | 14.2 µM | 6.87 µM | Ratio IC50 [9]: 0.5
5.21 µM | 3740 µM | CC(=O)N[C@@H](CSC(=S)N[C@H]1CC[C@H](NC(=S)SC[C@H](NC(C)=O)C(=O)O)CC1)C(=O)O | 3.45 µM | 7.27 µM | 
130 µM | 3460 µM | CCCCNC(=S)SC[C@H](NC(C)=O)C(=O)O | 134 µM | 206 µM | 
3.7 µM |  | COc1ccc(CN=C=S)cc1 | 3.9 µM |  | 
 | 3160 µM | CC(=O)N[C@@H](CS)C(=O)O [ACETYLCYSTEINE] |  |  | 
 |  | COc1cccc2c1C(=O)c1c(O)c3c(c(O)c1C2=O)C[C@@](O)(C(=O)CO)C[C@@H]3O[C@H]1C[C@H](N)[C@H](O)[C@H](C)O1 [DOXORUBICIN] | 7.2 µM | 0.11 µM | Ratio IC50 [11]: 48
 |  | S=C=NCCc1ccccc1 [PHENETHYLISOTHIOCYANATE] | 9.8 µM |  | 

SMILES | IC50 [3, 12] | IC50 [4] | IC50 [2] | IC50 [5] | other results
S=C=NCCCCN=C=S | 1.88 µM |  | 2.35 µM |  | Ratio IC50 [1]: 3
S=C=NCCCN=C=S | 1.84 µM |  | 2.44 µM |  | 
S=C=Nc1cccc(N=C=S)c1 | 46.4 µM |  | 55.7 µM |  | 
CCCCCN=C=S [1-ISOTHIOCYANATOPENTANE] | 88.3 µM |  | 75.2 µM |  | 
S=C=NCc1ccccc1 [BENZYL ISOTHIOCYANATE] | 14.5 µM |  | 19.8 µM |  | 
S=C=Nc1ccc(N=C=S)cc1 [BITOSCANATE] | 9.41 µM |  | 11.6 µM |  | 
CCCCN=C=S [BUTYL ISOTHIOCYANATE] | 296 µM |  | 265 µM |  | 
CCCN=C=S [PROPYL ISOTHIOCYANATE] | 181 µM |  | 177 µM |  | 
